In the array DNA melting data of Ke et al. (doi:10.1101/2024.01.08.574731) one finds folding enthalpy and Tm data, which are given here for 31 sequences.

Series [1] in a line: folding enthalpy; higher = less favourable; fluorescence melt of hairpins on a sequencing array, two-state fit. The settings on record: sodium 0.088 M. An outline of the steps:
(§1)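 Folding enthalpy and melting temperature come from bootstrapped two-state fits to Cy3 fluorescence of library hairpins carrying annealed Cy3 and quencher oligos on a sequenced MiSeq flow cell. Imaging was done in 50 mM Na-HEPES pH 8.0, 25 mM NaCl, stepping by 2.5 °C up to 60 °C, and signals were normalised to pre-quench Cy3 and to control constructs. Results of four replicates were combined by inverse variance, and fitted temperatures were raised by 9.35 °C to match UV melts.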

Series [2] is described as follows: melting temperature; fluorescence melt of hairpins on a sequencing array, two-state fit, raised by 9.35 °C to match UV melts. The settings on record: sodium 0.088 M. An outline of the steps: as §1

Regarding GATCTCACTGGAGATC ((((((....)))))), the folding enthalpy in series [1] was -40 kcal/mol. Moreover, the Tm in series [2] worked out at 51.3 °C.
On the same counts, the results for GAAGTTGGAAACAATTTC (((.(((....))).))) are -20.4 kcal/mol and 35 °C.
On the same counts, the results for GATCACACCGTGATC ((((((...)))))) are -38.5 kcal/mol and 60.6 °C.
For GCAAAGCGAAAGCTCCGC ((..(((....)))..)) the same measures were -11.4 kcal/mol and 29 °C.
For the sequence GGGCCAGGAAACTAGCCC ((((.((....)).)))), the folding enthalpy in series [1] is -27.3 kcal/mol. Besides, in series [2], the Tm amounted to 48.6 °C.
For GGTTGTCGAAAGACGACC (((.(((....))).))) the same measures were -39.9 kcal/mol and 58.8 °C.
On the same counts, the results for GCCAGTCGAAAGACGGC (((.(((....)))))) are -33.8 kcal/mol and 61.6 °C.
For GATCCGTAACGGATC ((((((...)))))) the same measures were -34.1 kcal/mol and 57.6 °C.
Take GCCAAGCGAAAGCAAGGC (((..((....))..))): the folding enthalpy in series [1] is -23.7 kcal/mol. In series [2], the Tm was 59.2 °C.
For GGCTCAGCGAAAGCTGCC (((..(((....)))))) the same measures were -12.3 kcal/mol and 44.2 °C.
As for GTTACAGGAAACTGTGAC ((.((((....)))).)), the folding enthalpy in series [1] was -30 kcal/mol. Further, the Tm in series [2] worked out at 44.6 °C.
For GTGCCCGAAAGGGCGCAC ((((((....)))..))) the same measures were -8.85 kcal/mol and 64.8 °C.
In the case of GATCCGCCGCCGGATC ((((((....)))))), the folding enthalpy in series [1] is -42.4 kcal/mol. The Tm in series [2] is 59 °C.
With GCTTGTGGAAACGTAAGC ((((..(....)..)))), the folding enthalpy in series [1] was -17.7 kcal/mol. Moreover, the Tm in series [2] stood at 36.6 °C.
As for CGAGCGCGGAAACGCTCG (((..(((....)))))), the folding enthalpy in series [1] is -29.8 kcal/mol. Moreover, the Tm in series [2] came out at 68.5 °C.
Consider GGGTTAGGAAACTAGCCC (((.(((....))).))), for which the folding enthalpy in series [1] was -24.3 kcal/mol. Besides, the Tm in series [2] is 49 °C.
On the same counts, the results for GGGCAGCGAAAGCTCCC (((.(((....)))))) are -20.3 kcal/mol and 57.3 °C.
For GGGTCCGGAAACGGGCTC (.(.(((....))).).) the same measures were -21.3 kcal/mol and 50.5 °C.
For GATCAGCTGCTGATC ((((((...)))))) the same measures were -47.7 kcal/mol and 50.7 °C.
With GATCTATTTGTAGATC ((((((....)))))), the folding enthalpy in series [1] is -35 kcal/mol. The Tm in series [2] is 45.2 °C.
On the same counts, the results for GTGCACGAAAGTGACAC ((((((....))).))) are -25.9 kcal/mol and 52.9 °C.
On the same counts, the results for GTGGATGGAAACATCCAC (((((((....))))))) are -50.1 kcal/mol and 65.1 °C.
On the same counts, the results for GTACACCGAAAGGTATAC (((.(((....))).))) are -22.3 kcal/mol and 39.1 °C.
For the sequence GCGTCAACACGC ((((....)))), in series [1], the folding enthalpy is -21.8 kcal/mol. Moreover, in series [2], the Tm turned out to be 48.5 °C.
On the same counts, the results for GCGTCGGCACGC ((((....)))) are -10.7 kcal/mol and 56.4 °C.
Take GATCCCTCGCGGGATC ((((((....)))))): the folding enthalpy in series [1] is -39.1 kcal/mol. Moreover, the Tm in series [2] is 59.6 °C.
For GCCGTGCGAAAGCCCTGC ((.(.((....)).).)), the folding enthalpy in series [1] was -9.62 kcal/mol. Also, the Tm in series [2] was determined as 30.3 °C.
With GGCGGCACGAAAGTGGCC (((..(((....)))))), in series [1], the folding enthalpy was -11.6 kcal/mol. The Tm in series [2] stood at 52 °C.
For GTCAACCGAAAGGTCGAC (((.(((....))).))) the same measures were -35.1 kcal/mol and 50.9 °C.
For GGTGCTGGAAACAGCGTC (..((((....))))..) the same measures were -12.8 kcal/mol and 41 °C.
As for GTTAGCGGAAACGTTAAC ((((.((....)).)))), the folding enthalpy in series [1] was -28.8 kcal/mol. Besides, the Tm in series [2] came out at 44.2 °C.
